Data on 26 molecules can be found in ChEMBL document CHEMBL5321212, “Design, synthesis, and evaluation of substituted alkylindoles that activate G protein-coupled receptors distinct from the cannabinoid CB1 and CB2 receptors” (Eur J Med Chem, 2023).

Activity calls are given as the source filed them. The rule behind the calls is not given here.

Test [1] concerns Cell membrane. Nature of the test: Displacement of [3H]-WIN55212-2 from HEK293 cell membrane lacking CB1R and CB2R at 1 uM. Format: subcellular. The settings on record: Homo sapiens.
Test [2] deals with Cell membrane. Nature of the test: Displacement of [3H]-WIN55212-2 from HEK293 cell membrane lacking CB1R and CB2R assessed as inhibition constant for lower affinity site. To be noted: Homo sapiens. Format: subcellular. Put shortly: (§1)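 HEK293 membranes (P2 fractions from independent cultures) incubated with [³H]WIN55212-2 plus increasing concentrations of competitor; specific binding determined by filtration. Ki derived from competition curves, fitted as one or two sites (high and low affinity) where curves were biphasic. n = 3–8 independent membrane preparations, each run in triplicate.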

Test [3] has as its system Cell membrane. The experiment in a line: Displacement of [3H]-WIN55212-2 from HEK293 cell membrane lacking CB1R and CB2R assessed as inhibition constant for higher affinity site. Format: subcellular. To be noted: Homo sapiens. Summed up: as §1
In general terms: Displacement assays read how much labelled ligand stays bound in the presence of the test substance.

A short description of test [4]: (§2) Induction of [35S]GTPgammaS binding to HEK293 cell membrane lacking CB1R and CB2R by filtration assay. Format: cell membranes, Homo sapiens. Summed up: (§3)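 [³⁵S]GTPγS binding to HEK293 cell membranes stimulated by compound. Gi/o dependence tested by pretreating cultured cells with pertussis toxin (100 ng/ml, 20 h). Where stated, CB1R antagonist […] (1 μM) or CB2R antagonist SR144528 (1 μM) was present. Mean ± SEM of n = 3–4 experiments, each in triplicate.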
A general note: GTPγS resists hydrolysis and so accumulates on activated G proteins.

The test system of test [5] is HEK293. Nature of the test: Induction of HA-tagged human CB1R internalization in HEK293 cells. Format: functional, cell-based. Summed up: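 HEK293 cells stably expressing HA-tagged human CB1R exposed to compound at 3 μM. Internalization measured and expressed as % of vehicle control. Antagonism tested with […] (1 μM). Positive control CP55940 (1 μM). Mean ± SEM of 3–5 independent experiments. One-way ANOVA with Bonferroni post-test.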

Test [6] concerns HEK293. Nature of the test: Induction of HA-tagged human CB2R internalization in HEK293 cells. Format: functional, cell-based. Summed up: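 HEK293 cells stably expressing HA-tagged human CB2R exposed to compound at 3 μM. Internalization measured and expressed as % of vehicle control. Antagonism tested with AM630 (1 μM). Positive control CP55940 (1 μM). Mean ± SEM of 3–5 independent experiments. One-way ANOVA with Bonferroni post-test.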

The nature of test [7]: Displacement of [3H]-WIN55212-2 from HEK293 cell membrane lacking CB1R and CB2R assessed as inhibition constant. Format: cell membranes, Homo sapiens. Summed up: as §1
For test [8], the system named is Cell membrane. Nature of the test: Displacement of [3H]-WIN55212-2 from HEK293 cell membrane lacking CB1R and CB2R in presence of GTPgammaS by filtration assay. Format: subcellular. To be noted: Homo sapiens. Put shortly:
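HEK293 membranes incubated with [³H]WIN55212-2 and test compound, with or without GTPγS (20 μM). Specific binding determined by filtration assay. Mean ± SEM of n = 3–4 experiments, each in triplicate.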

Test [9] concerns HEK293. The experiment in a line: Induction of [35S]GTPgammaS binding to HEK293 cell membrane lacking CB1R and CB2R in presence of SR144528 by filtration assay. Format: cell membranes. To be noted: Homo sapiens. Put shortly:
as §3

The subject of test [10] is HEK293. The experiment in a line: Induction of [35S]GTPgammaS binding to HEK293 cell membrane lacking CB1R and CB2R in presence of SR141716 by filtration assay. Format: cell membranes. To be noted: Homo sapiens. Put shortly:
as §3

Test [11] has as its system HEK293. The description is as §2. To be noted: Homo sapiens. Format: cell membranes. Summed up:
as §3

Turning to `Cc1c(C(=O)c2cccc3ccccc23)c2cccc3c2n1[C@H](CN1CCOCC1)CO3`, in the test on Cell membrane [1], the result was inactive.
For the molecule `Cc1ccc(C(=O)c2c(C)n(CCN3CCOCC3)c3cnccc23)c2ccccc12`, the KiL with Cell membrane [2] turned out to be 2.1 µM. Besides, the KiH with Cell membrane [3] came out at 5.8 nM.
Turning to `Cc1ccc(C(=O)c2c(C)n(CCN3CCOCC3)c3ncccc23)c2ccccc12`, in the test on Cell membrane [2], the KiL stood at 0.382 µM. The EC50 (commonly the concentration giving half of the maximal effect) in test [4] was 1.1 nM. Further, the result in the test on HEK293 [5] and with HEK293 [6] was Active. In addition, in the test with Cell membrane [3], the KiH is 0.4 nM.
`Cc1ccc(C(=O)c2c(C)n(CCN3CCOCC3)c3cc(Cl)ccc23)c2ccccc12` returned an EC50 in [4] of 3.5 nM. Also, the Ki (usually the dissociation constant of the complex between target and ligand, obtained from inhibition or displacement) in [7] turned out to be 3.5 nM.
Take `Cc1ccc(C(=O)c2c(C)n(CC(F)(F)F)c3ccccc23)c2ccccc12`: the result in the test with HEK293 [5] was inactive. Further, in the test on HEK293 [6], the result was Active. Besides, the Ki in test [7] stood at 1.8 nM.
As for `Cc1ccc(C(=O)c2c(C)n(CCN3CCOCC3)c3cc(Cl)cc(Cl)c23)c2ccccc12`, the outcome with Cell membrane [1] was inactive.
For `CCn1c(C)c(C(=O)c2ccc(C)c3ccccc23)c2ccccc21`, the KiL in the test on Cell membrane [2] was 0.085 µM. For the same molecule, the result in the test on Cell membrane [8], in the test with HEK293 [9], with HEK293 [10] and with HEK293 [6] was Active. The molecule further showed an EC50 in test [4] of 5 nM. The result with HEK293 [5] was inactive. In the test with Cell membrane [3], the KiH came out at 1.5 nM.
Turning to `CC1=C(CCN2CCOCC2)c2ccccc2/C1=C/c1cccc2ccccc12`, the Ki in test [7] is 466 nM.
On the same count and under the same terms, as for `Cc1ccc(C(=O)c2c(C)n(C3CC3)c3ccccc23)c2ccccc12`, the figure is 118 nM.
With `Cc1c(C(=O)c2cccc3ccccc23)c2ccccc2n1C`, the KiL with Cell membrane [2] was determined as 1 µM. Also, the KiH in the test on Cell membrane [3] came to 2.1 nM.
In the case of `CCCn1cc(C(=O)c2ccc(C)c3ccccc23)c2ccccc21`, the Ki in test [7] was determined as 319 nM.
Consider `Cc1ccc(C(=O)c2c(C)n(C)c3ccccc23)c2ccccc12`, for which the KiL in the test on Cell membrane [2] was 2.6 µM. In the test with Cell membrane [3], the KiH was determined as 0.8 nM.
Take `COc1ccc2c(c1)c(C(=O)c1ccc(C)c3ccccc13)c(C)n2CCN1CCOCC1`: in the test on Cell membrane [1], the result was inactive.
As to `CC1=C(CCN2CCOCC2)c2ccccc2/C1=C\c1cccc2ccccc12`, the result in the test on HEK293 [11] was Active. Moreover, the Ki in [7] turned out to be 466 nM.
As for `Cc1ccc(C(=O)c2c(C)n(CCN3CCOCC3)c3ccc(Cl)cc23)c2ccccc12`, the KiL with Cell membrane [2] amounted to 2.3 µM. Also, the KiH with Cell membrane [3] is 10 nM.
Regarding `COc1ccc2c(C(=O)c3ccc(C)c4ccccc34)c(C)n(CCN3CCOCC3)c2c1`, the EC50 in [4] is 229 nM. For the same molecule, in test [7], the Ki was 113 nM.
Turning to `CCn1cc(C(=O)c2ccc(C)c3ccccc23)c2ccccc21`, the Ki in test [7] stood at 102 nM.
On to `Cc1ccc(C(=O)c2c3n(c4ccccc24)CCCC3)c2ccccc12`, for which the KiL in the test with Cell membrane [2] worked out at 2.6 µM. Moreover, the result in the test with HEK293 [5] and in the test on HEK293 [6] was Active. In addition, in the test with Cell membrane [3], the KiH stood at 5.5 nM.
`C1=C(CCN2CCOCC2)c2ccccc2/C1=C\c1cccc2ccccc12`: the result in the test with HEK293 [11] was Active. Also, the Ki in test [7] came out at 437 nM.
In the case of `Cn1cc(C(=O)N2CCCc3ccccc32)c2ccccc21`, the outcome in the test on Cell membrane [1] was inactive.
As for `Cc1ccc(C(=O)c2c(C)n(CCN3CCOCC3)c3ccccc23)c2ccccc12`, the KiL with Cell membrane [2] came out at 0.09 µM. Also, the outcome in the test on HEK293 [5] and in the test on HEK293 [6] was Active. Also, the KiH with Cell membrane [3] was 0.8 nM.
With `Cc1ccc(C(=O)c2c(C(F)(F)F)n(CCN3CCOCC3)c3ccccc23)c2ccccc12`, the Ki in test [7] was 972 nM.
With `CCn1c(C)c(C(=O)c2ccc(OC)cc2)c2ccccc21`, in the test on Cell membrane [1], the result was inactive.
As for `Cc1c(C(=O)c2cccc3ccccc23)c2cccc3c2n1[C@@H](CN1CCOCC1)CO3`, the KiL with Cell membrane [2] worked out at 0.0072 µM. The KiH in the test with Cell membrane [3] came to 0.027 nM.
For the molecule `C1=C(CCN2CCOCC2)c2ccccc2/C1=C/c1cccc2ccccc12`, in test [7], the Ki was found to be 3400 nM.
`CCCn1c(C)c(C(=O)c2ccc(C)c3ccccc23)c2ccccc21`: in test [7], the Ki was determined as 95 nM.
